# Reference: ChEMBL document CHEMBL4706728, “Discovery of a Highly Selective and Potent TRPC3 Inhibitor with High Metabolic Stability and Low Toxicity” (ACS Med Chem Lett, 2021)
# Biological target: T1, Short transient receptor potential channel 3 (Homo sapiens, UniProt Q13507)
# T1 sequence (Q13507 whole entry): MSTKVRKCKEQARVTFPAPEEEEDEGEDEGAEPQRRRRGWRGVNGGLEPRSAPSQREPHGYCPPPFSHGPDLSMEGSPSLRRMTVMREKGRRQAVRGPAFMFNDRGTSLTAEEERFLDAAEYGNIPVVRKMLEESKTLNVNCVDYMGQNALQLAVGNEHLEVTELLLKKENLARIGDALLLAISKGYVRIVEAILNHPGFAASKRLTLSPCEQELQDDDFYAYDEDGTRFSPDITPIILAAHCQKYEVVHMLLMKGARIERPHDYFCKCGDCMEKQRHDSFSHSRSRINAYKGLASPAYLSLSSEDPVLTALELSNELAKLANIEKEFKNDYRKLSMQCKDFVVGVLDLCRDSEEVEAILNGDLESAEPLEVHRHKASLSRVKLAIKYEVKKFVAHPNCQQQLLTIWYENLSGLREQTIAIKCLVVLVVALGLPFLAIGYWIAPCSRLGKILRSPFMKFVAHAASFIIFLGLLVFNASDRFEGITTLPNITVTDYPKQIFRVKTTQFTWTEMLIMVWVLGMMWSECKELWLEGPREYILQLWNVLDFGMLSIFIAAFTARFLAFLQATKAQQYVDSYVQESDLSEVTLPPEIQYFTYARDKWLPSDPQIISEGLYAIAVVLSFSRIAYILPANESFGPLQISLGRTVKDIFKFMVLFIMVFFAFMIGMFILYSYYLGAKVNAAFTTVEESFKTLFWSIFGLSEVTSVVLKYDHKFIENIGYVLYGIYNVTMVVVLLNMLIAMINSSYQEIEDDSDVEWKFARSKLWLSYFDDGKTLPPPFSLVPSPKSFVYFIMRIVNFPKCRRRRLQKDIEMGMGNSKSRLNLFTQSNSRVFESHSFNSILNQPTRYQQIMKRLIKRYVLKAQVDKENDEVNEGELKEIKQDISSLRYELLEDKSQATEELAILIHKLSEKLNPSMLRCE
# Test: Inhibition of human TRPC3 expressed in HEK293 cells assessed as inhibition of GSK170-induced current in presence of 2 mM extracellular calcium by whole cell patch-clamp method
# Type: cell-based
# Outline: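 hTRPC3 in HEK293 cells, whole-cell patch clamp with 2 mM extracellular Ca2+. Currents elicited by 1 μM GSK1702934A and challenged with a range of inhibitor concentrations by perfusion. Each concentration tested on separate cells and normalized to the cell's maximum amplitude. Dose–response curve built from the data; mean ± SD.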
smiles,measurement,value
CCNC(=O)c1cnn(-c2ccc(-n3ccc(Cl)c(Cl)c3=O)cc2)c1C(F)(F)F,IC50,430 nM
